From ChEMBL document CHEMBL2417450, “Antitumor properties of substituted (αE)-α-(1H-indol-3-ylmethylene)benzeneacetic acids or amides” (Bioorg Med Chem, 2013)
The source made the active and inactive calls. No cut-off for these calls is given here.

Columns and labels:
[1] = Cytotoxicity against human fibroblasts assessed as cell viability after 72 hrs by MTT assay relative to control; format: cell-based, Fibroblast; parameters: concentration or dose not given beside the values; conditions: read-out: Activity
M14 = test: Cytotoxicity against human M14 cells assessed as cell viability after 72 hrs by MTT assay; format: functional, cell-based; conditions: M14, 72 h
In short: (§1)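 Cells were grown at 37 °C in humidified 5% CO2/95% air. DU145 and A549 were kept in DMEM with 10% FCS, glutamine and nonessential amino acids. LNCaP, KB and M14 were kept in RPMI with 10% FCS, and Caco2 in MEM with 10% FCS. For the MTT assay, 1 × 10^4 cells were seeded per well and preincubated 24 h, then treated 72 h (DMSO ≤0.1%). MTT (0.5% in PBS) was added 4 h before the end, formazan was dissolved in DMSO, and OD was read at 550 nm. Triplicates were run.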

A549 = test: Cytotoxicity against human A549 cells assessed as cell viability after 72 hrs by MTT assay; format: functional, cell-based; conditions: A549, 72 h; in short: as §1
KB = test: Cytotoxicity against human KB cells assessed as cell viability after 72 hrs by MTT assay; format: functional, cell-based; in short: as §1
LNCaP = test: Cytotoxicity against human LNCAP cells assessed as cell viability after 72 hrs by MTT assay; format: functional, cell-based; in short: as §1
DU-145 [2] = test: Cytotoxicity against human DU145 cells assessed as cell viability after 72 hrs by MTT assay; format: functional, cell-based; conditions: DU-145, 72 h; in short: as §1
Caco-2 = test: Cytotoxicity against human Caco2 cells assessed as cell viability after 72 hrs by MTT assay; format: functional, cell-based; conditions: Caco-2, 72 h; in short: as §1
[3] = biological target: T1, AKT/p21CIP1 (Homo sapiens) (UniProt P38936+P31749); test: Inhibition of AKT/p21CIP1 in human DU145 cells assessed as decrease in ratio of phosphorylated retinoblastoma level to unphosphorylated retinoblastoma level at 0.1 uM after 72 hrs by Western blotting analysis; format: cell-based; conditions: DU-145, 1 uM, in the assay text read “1 uM” for “0.1 uM”
In short: (§2)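 DU145 cells were treated 72 h and lysed in 2% SDS buffer. Equal protein was resolved by SDS-PAGE and probed for phospho-Rb Ser249/Thr252, total Rb (1:200 each) and α-tubulin. Bands were visualized on autoradiography film and read densitometrically relative to α-tubulin. The p-Rb/Rb ratio was compared with control. Results are mean SEM of three experiments, with Student's t test.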

DU-145 [4] = test: Increase in p21 protein expression in human DU145 cells at 0.1 uM after 72 hrs by Western blotting analysis; format: functional, cell-based; conditions: 1 uM, in the assay text read “1 uM” for “0.1 uM”
In short: (§3)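 DU145 cells were treated 72 h, rinsed in PBS and lysed in 2% SDS buffer (50 mM Tris-HCl pH 6.8, protease inhibitors, 2 mM orthovanadate, 1 mM NaF, 1 mM pyrophosphate). Protein was quantified by BCA, and equal protein was run on 10% SDS-PAGE and blotted to nitrocellulose. Blots were blocked in 5% milk TBS-Tween 0.1%, detected by ECL and normalized to β-actin. Results are mean SEM of three experiments, with Student's t test versus control.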

DU-145 [5] = test: Decrease in total GSK3beta protein level in human DU145 cells at 0.1 uM after 72 hrs by Western blotting analysis; format: functional, cell-based; conditions: 1 uM, in the assay text read “1 uM” for “0.1 uM”; in short: as §3
DU-145 [6] = test: Effect on total ERK1/2 protein level in human DU145 cells at 0.1 uM after 72 hrs by Western blotting analysis; format: functional, cell-based; in short: as §3
[7] = biological target: Glycogen synthase kinase-3 beta (Homo sapiens) (UniProt P49841); test: Inhibition of GSK3beta phosphorylation at Ser9 in human DU145 cells at 0.1 uM after 72 hrs by Western blotting analysis; format: cell-based; conditions: DU-145; in short: as §3
Glycogen synthase kinase-3 beta (Homo sapiens), sequence (P49841 whole entry, looked up): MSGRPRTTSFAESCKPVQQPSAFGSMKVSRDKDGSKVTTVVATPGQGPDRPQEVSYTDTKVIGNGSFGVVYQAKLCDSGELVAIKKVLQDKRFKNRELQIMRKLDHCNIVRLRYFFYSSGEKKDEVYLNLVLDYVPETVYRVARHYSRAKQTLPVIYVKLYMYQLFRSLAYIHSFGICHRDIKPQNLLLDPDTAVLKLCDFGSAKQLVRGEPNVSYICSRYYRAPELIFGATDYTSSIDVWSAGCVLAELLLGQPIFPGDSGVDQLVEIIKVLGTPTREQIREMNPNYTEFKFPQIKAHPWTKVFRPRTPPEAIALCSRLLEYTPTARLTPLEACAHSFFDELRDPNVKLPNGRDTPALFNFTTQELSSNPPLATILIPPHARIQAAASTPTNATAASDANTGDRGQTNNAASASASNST

DU-145 [8] = test: Effect on total AKT protein level in human DU145 cells at 0.1 uM after 72 hrs by Western blotting analysis; format: functional, cell-based; in short: as §3
[9] = biological target: T2, Mitogen-activated protein kinase; ERK1/ERK2 (Homo sapiens) (UniProt P27361+P28482); test: Inhibition of ERK1/2 phosphorylation at Thr202/Tyr204 in human DU145 cells at 0.1 uM after 72 hrs by Western blotting analysis relative to control; format: cell-based; conditions: DU-145; in short: as §3
T2 sequence (P27361 whole entry, looked up): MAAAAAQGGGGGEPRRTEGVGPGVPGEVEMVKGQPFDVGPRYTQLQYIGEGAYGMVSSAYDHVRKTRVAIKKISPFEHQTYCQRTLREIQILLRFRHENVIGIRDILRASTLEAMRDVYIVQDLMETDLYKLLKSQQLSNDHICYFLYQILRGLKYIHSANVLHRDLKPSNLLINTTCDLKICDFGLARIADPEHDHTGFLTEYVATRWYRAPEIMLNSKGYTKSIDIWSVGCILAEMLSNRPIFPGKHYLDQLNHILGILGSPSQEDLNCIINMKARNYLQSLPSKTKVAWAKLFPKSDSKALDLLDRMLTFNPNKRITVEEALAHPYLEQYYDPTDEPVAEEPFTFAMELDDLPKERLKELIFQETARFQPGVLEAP
T2 sequence (P28482 whole entry, looked up): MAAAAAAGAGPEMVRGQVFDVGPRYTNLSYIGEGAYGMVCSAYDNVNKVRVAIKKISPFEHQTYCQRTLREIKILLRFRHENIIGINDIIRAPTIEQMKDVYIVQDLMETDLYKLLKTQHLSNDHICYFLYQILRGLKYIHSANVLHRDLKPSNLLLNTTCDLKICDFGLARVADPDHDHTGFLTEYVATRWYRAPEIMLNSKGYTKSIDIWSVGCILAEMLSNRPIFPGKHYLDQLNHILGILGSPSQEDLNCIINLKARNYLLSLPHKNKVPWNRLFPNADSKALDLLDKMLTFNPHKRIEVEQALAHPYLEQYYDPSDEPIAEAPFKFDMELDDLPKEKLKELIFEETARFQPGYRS

[10] = biological target: RAC-alpha serine/threonine-protein kinase (Homo sapiens) (UniProt P31749); test: Inhibition of AKT phosphorylation at Ser473 in human DU145 cells at 0.1 uM after 72 hrs by Western blotting analysis relative to control; format: cell-based; conditions: DU-145; in short: as §3
RAC-alpha serine/threonine-protein kinase (Homo sapiens), sequence (P31749 whole entry): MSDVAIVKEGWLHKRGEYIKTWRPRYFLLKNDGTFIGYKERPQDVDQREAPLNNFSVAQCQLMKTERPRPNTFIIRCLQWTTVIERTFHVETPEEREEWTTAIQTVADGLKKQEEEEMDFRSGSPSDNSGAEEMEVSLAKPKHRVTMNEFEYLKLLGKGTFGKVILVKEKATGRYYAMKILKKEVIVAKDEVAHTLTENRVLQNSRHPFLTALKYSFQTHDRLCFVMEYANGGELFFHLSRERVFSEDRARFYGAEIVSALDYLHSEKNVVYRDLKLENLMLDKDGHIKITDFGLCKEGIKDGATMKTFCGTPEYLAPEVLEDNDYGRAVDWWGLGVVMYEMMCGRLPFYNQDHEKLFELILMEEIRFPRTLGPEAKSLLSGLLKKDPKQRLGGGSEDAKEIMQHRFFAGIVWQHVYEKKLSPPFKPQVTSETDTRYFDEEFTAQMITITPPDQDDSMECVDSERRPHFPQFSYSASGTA

[11] = biological target: T1, AKT/p21CIP1 (Homo sapiens); test: Inhibition of AKT/p21CIP1 in human DU145 cells assessed as decrease in ratio of phosphorylated retinoblastoma level to unphosphorylated retinoblastoma level at 1 uM after 72 hrs by Western blotting analysis; format: cell-based; conditions: DU-145; in short: as §2
DU-145 [12] = test: Increase in p21 protein expression in human DU145 cells at 1 uM after 72 hrs by Western blotting analysis; format: functional, cell-based; in short: as §3
DU-145 [13] = test: Decrease in total GSK3beta protein level in human DU145 cells at 1 uM after 72 hrs by Western blotting analysis; format: functional, cell-based; in short: as §3
[14] = biological target: Glycogen synthase kinase-3 beta (Homo sapiens) (UniProt P49841); test: Inhibition of GSK3beta phosphorylation at Ser9 in human DU145 cells at 1 uM after 72 hrs by Western blotting analysis; format: cell-based; conditions: DU-145; in short: as §3
DU-145 [15] = test: Effect on total AKT protein level in human DU145 cells at 1 uM after 72 hrs by Western blotting analysis; format: functional, cell-based; in short: as §3
DU-145 [16] = test: Effect on total ERK1/2 protein level in human DU145 cells at 1 uM after 72 hrs by Western blotting analysis; format: functional, cell-based; in short: as §3
[17] = biological target: T2, Mitogen-activated protein kinase; ERK1/ERK2 (Homo sapiens); test: Inhibition of ERK1/2 phosphorylation at Thr202/Tyr204 in human DU145 cells at 1 uM after 72 hrs by Western blotting analysis relative to control; format: cell-based; conditions: DU-145; in short: as §3
[18] = biological target: RAC-alpha serine/threonine-protein kinase (Homo sapiens) (UniProt P31749); test: Inhibition of AKT phosphorylation at Ser473 in human DU145 cells at 1 uM after 72 hrs by Western blotting analysis relative to control; format: cell-based; conditions: DU-145; in short: as §3

| Structure (SMILES) | viability at 72 h [1] [%] | IC50 (M14) [µM] | IC50 (A549) [µM] | IC50 (KB) [µM] | IC50 (LNCaP) [µM] | IC50 (DU-145 [2]) [µM] | IC50 (Caco-2) [µM] | further results |
| --- | --- | --- | --- | --- | --- | --- | --- | --- |
| CC(=O)n1cc(/C=C(/C(=O)O)c2ccc(Cl)cc2)c2cc(OCc3ccccc3)ccc21 | 85 | > 100 | 52.3 | > 100 | > 100 | 1.13 | – | – |
| O=C(O)/C(=C/c1c[nH]c2ccccc12)c1ccccc1 | 85 | > 100 | – | > 100 | – | > 100 | > 100 | – |
| COc1ccc(/C(=C\c2c[nH]c3ccccc23)C(N)=O)cc1 | 85 | 53 | – | 86.2 | – | 40 | > 100 | – |
| COc1ccc(/C(=C\c2c[nH]c3ccccc23)C(=O)O)cc1 | 85 | > 100 | – | > 100 | – | > 100 | > 100 | – |
| COc1cc(OC)cc(/C(=C\c2cn(C(C)=O)c3ccc(OCc4ccccc4)cc23)C(=O)O)c1 | 85 | 94 | 26 | 30.4 | 26.1 | 0.88 | – | – |
| COc1ccc(/C(=C\c2c[nH]c3ccc(OCc4ccccc4)cc23)C(=O)O)cc1 | 85 | 58.4 | – | 38.5 | – | 38.1 | > 100 | – |
| COc1ccc(/C(=C\c2cn(C(C)=O)c3ccc(OCc4ccccc4)cc23)C(=O)O)cc1 | 85 | > 100 | > 100 | > 100 | 85 | 0.91 | – | inhibition [3]: Active; Activity (DU-145 [4]): Active; Activity (DU-145 [5]): Active; Activity (DU-145 [6]): inactive; inhibition [7]: inactive; Activity (DU-145 [8]): inactive; inhibition [9]: Active; inhibition [10]: Active; inhibition [11]: Active; Activity (DU-145 [12]): Active; Activity (DU-145 [13]): Active; inhibition [14]: inactive; Activity (DU-145 [15]): inactive; Activity (DU-145 [16]): inactive; inhibition [17]: 40%; inhibition [18]: 20% |
| CC(=O)n1cc(/C=C(/C(=O)O)c2ccc(OCc3ccccc3)cc2)c2cc(OCc3ccccc3)ccc21 | 85 | 58.2 | 44.1 | 43 | 77.7 | 1.41 | – | – |
| CC(=O)n1cc(/C=C(/C(=O)O)c2ccccc2)c2cc(OCc3ccccc3)ccc21 | 85 | > 100 | 57.5 | 55.5 | > 100 | 26.7 | – | – |
| COc1cccc(/C(=C\c2cn(C(C)=O)c3ccc(OCc4ccccc4)cc23)C(=O)O)c1 | 85 | > 100 | 45.2 | > 100 | 65.1 | 1.08 | – | – |
| NC(=O)/C(=C/c1c[nH]c2ccc(OCc3ccccc3)cc12)c1ccccc1 | 85 | > 100 | – | 40.3 | – | 30.9 | > 100 | – |
| COc1ccccc1/C(=C\c1cn(C(C)=O)c2ccc(OCc3ccccc3)cc12)C(=O)O | 85 | > 100 | 57.2 | > 100 | 48.5 | 1.01 | – | – |
| COc1ccc(/C(=C\c2c[nH]c3ccc(OCc4ccccc4)cc23)C(N)=O)cc1 | 85 | > 100 | – | > 100 | – | 39.8 | > 100 | – |
| COc1cc(/C(=C\c2cn(C(C)=O)c3ccc(OCc4ccccc4)cc23)C(=O)O)cc(OC)c1OC | 85 | 57.1 | 89.1 | > 100 | 59.6 | 0.95 | – | – |
| O=C(O)/C(=C/c1c[nH]c2ccc(OCc3ccccc3)cc12)c1ccccc1 | 85 | 95.2 | – | 55.5 | – | 34.7 | 41.6 | – |
| COc1ccc(OC)c(/C(=C\c2cn(C(C)=O)c3ccc(OCc4ccccc4)cc23)C(=O)O)c1 | 85 | 87.1 | 54.5 | > 100 | 44.1 | 0.83 | – | – |
| NC(=O)/C(=C/c1c[nH]c2ccccc12)c1ccccc1 | 85 | 45.4 | – | > 100 | – | 33.3 | > 100 | – |
| CC(=O)n1cc(/C=C(/C(=O)O)c2ccc3c(c2)OCO3)c2cc(OCc3ccccc3)ccc21 | 85 | > 100 | 53.6 | > 100 | 99.1 | 1.15 | – | – |
| COc1ccc(/C(=C\c2cn(C(C)=O)c3ccc(OCc4ccccc4)cc23)C(=O)O)cc1OC | 85 | 65.5 | 54.8 | 96.7 | > 100 | 1.05 | – | – |
| COc1ccc(Cn2cc(/C=C(/C(=O)O)c3ccccc3)c3cc(OCc4ccccc4)ccc32)cc1 | 85 | 64.5 | 1 | 97 | 38.2 | 0.86 | – | – |
